An excerpt weighted towards active compounds, which were near 3.3% of everything screened.
ATG4B inhibitor: inhibitors of human ATG4B cysteine protease | inhibition, % at 8.33 µM | ATG4B cleavage of LC3-PLA2, NBD-HPC fluorescence, 1 h | actives 0.51% (n = 340,000) | Q9Y4P1 | AID 504462; in the data active means inhibition above about 40%
Granule exo inh: lytic granule exocytosis inhibition. TALL-104 LAMP-1 surface exposure, flow cytometry; cells stimulated with thapsigargin and PMA. inhibition, % at 10 µM. actives 0.66% (n = 360,000). AID 651702;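 active means inhibition above about 55%, limit read from the data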
Myeloid diff 2: myeloid differentiation induction | actives 1% (n = 360,000) | calls only at 10 µM | ER-HoxA9 myeloid progenitors, lysozyme-GFP differentiation, flow cytometry | AID 624256;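 active means normalized GFP-positive differentiation at or above the plate's own cutoff, the solvent-only control mean plus 3 SD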;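 further: cells exposed to compound for four days before flow analysis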
Arr AP2 block: human beta-arrestin and AP2 interaction inhibition | actives 0.31% (n = 340,000) | FITC-arrestin peptide / GST-AP2 beads, flow cytometry; AP2 beta2 appendage carries R879A mutation | inhibition, % at 10 µM;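 active means inhibition above a set limit, near 3 SD of compounds lacking own fluorescence, cut at about 54% in these data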;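 further: plate controls were DMSO wells for no effect and 5 µM unlabelled arrestin peptide for full effect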
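System: GST-AP2 R879A glutathione beads; medium: PBS, Tween 20 0.05%, BSA 0.1%; reagent: fluorescein-tagged arrestin peptide at 50 nM final; schedule: pre-incubation 12 min, peptide binding 1 h, room temperature; detection: flow cytometry, FL1 (488/535 nm); read-out: inhibition as reduced fluorescein signal on beads, percent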
ABCB6 inh 2: blocks the human ABCB6 transporter; fluorescence ratio to DMSO, % at 10 µM; Q9NP58; AID 602162; actives 0.19% (n = 360,000); K562-ABCB6 porphyrin accumulation, flow cytometry, 1 h; hits give low values;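 active means fluorescence ratio to DMSO below 75%, the collection mean minus 3 SD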;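 further: signal is porphyrin accumulated inside mitochondria; 100% equals median channel fluorescence of DMSO control wells; lower ratio means ABCB6 inhibition with less porphyrin fluorescence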
CendR NRP1 mod: modulators of CendR peptide binding to human neuropilin-1. O14786. FAM-RPARPAR peptide binding to NRP-1, fluorescence polarization. inhibition, % at 25 µM. actives 0.85% (n = 360,000);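 active means inhibition or corrected inhibition above about 18%, plus a signal ratio from 0.5 to 1.5, limit read from the data, passing the limit was not always enough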
Myeloid diff: compounds promoting myeloid differentiation; shares compounds with Myeloid diff 2; ER-HoxA9 myeloid progenitors, GFP/Mac1 double-positive flow; calls only; actives 2% (n = 2,300); AID 651706;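 active means share of green or green-and-red cells above 9 and 9% in run 1 or 4 and 3% in run 2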
GFP autofluor: flagged as fluorescent in myeloid differentiation counter-screen. shares compounds with Myeloid diff 2. ER-HoxA9 myeloid progenitors, no estrogen, GFP autofluorescence flow cytometry; vehicle wells 0%, positive control 100%. fluorescence response, % (no concentration beside the values). actives 7.4% (n = 2,300). AID 651707;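 active means over 5% cells positive for green fluorescent reporter, or over 2% positive for both it and APC stain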;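 further: range taken on the double positive population between DMSO and positive control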
Numbers without * were called inactive; i = inactive; . = no result given; + = active, no number.

SMILES	ATG4B inhibitor	Granule exo inh	Myeloid diff 2	Arr AP2 block	ABCB6 inh 2	CendR NRP1 mod	Myeloid diff	GFP autofluor
O=C(NC(=S)Nc1ccccc1O)c1cncc(Br)c1	17.3	-0.3	i	33.7	110.0	-42.2	i	10.5*
COc1ccc(-c2c(NC(=O)c3ccco3)oc3ccccc3c2=O)cc1OC	-1.1	-1.6	i	-3.5	103.0	-0.8	.	.
CC(O)Cn1nc([N+](=O)[O-])nc1N (centres undefined)	-16.1	-3.9	i	11.7	106.0	5.7	.	.
CC(C)NC(=O)Cn1cnc2c1c(=O)n(C)c(=O)n2C	1.9	2.4	i	24.8	99.0	-8.1	.	.
Cc1ccc2c(nc3s/c(=C\c4ccc(-c5ccccc5C(=O)O)o4)c(=O)n32)c1C	15.6	1.6	i	1.2	130.0	59.5	i	12.7*
CSc1ncccc1C(=O)Nc1ccccc1N1CCOCC1	-4.3	-2.4	i	4.9	99.0	-5.5	.	.
O=C(NCCCn1ccnc1)C(=O)c1c[nH]c2ccccc12	-2.9	-4.5	i	29.9	97.0	-0.4	.	.
NNC(=O)c1csc(-c2ccccc2)n1	-11.7	2.0	+	4.9	103.0	-0.1	i	0.3
CC(C)C[C@H](NC(=O)OC(C)(C)C)C(=O)N[C@@H](CO)[C@H](O)[C@@H]1C[C@@H]1C(=O)NC1CC1	2.4	3.9	i	-9.5	99.0	7.4	.	.
C#CCOCCOCCOCCNc1nc(N2CCN(C(=O)[C@H]([C@@H](C)CC)n3cc([C@@H](N)CO)nn3)CC2)nc(N2CCN(C(=O)[C@H](Cc3ccc(O)cc3)n3cc([C@@H](N)C(C)CC)nn3)CC2)n1 (some centres undefined)	-9.6	0.0	i	-9.1	102.0	7.9	i	0.0
O=C(NC(Cc1ccccc1)C(=O)O)/C(=C/c1ccccc1)NC(=O)c1cccc(Br)c1 (centres undefined)	-10.1	-1.0	i	-2.2	102.0	1.0	.	.
CC(C)(C)n1nnnc1C(c1ccccc1)N1CCCN(Cc2ccc(F)cc2)CC1 (centres undefined)	.	0.9	i	.	91.0	-3.8	.	.
O=C(CN1CCN(Cc2ccc(F)cc2Cl)CC1)NCc1ccccc1	-3.5	-1.4	i	26.6	99.0	5.2	.	.
Cc1nnc(SCC2=C(C(=O)O)N3C(=O)C(NC(=O)C(C)n4nc(C(F)(F)F)cc4C)C3SC2)s1 (centres undefined)	-7.2	-5.5	i	-5.9	97.0	-14.7	.	.
COc1ccc(C(=O)C(C)[n+]2ccc(C)c3ccccc32)cc1[N+](=O)[O-] (centres undefined)	0.9	31.1	+	11.6	237.0	-24.1	i	0.4
COc1ccc(N(CC(=O)NCc2ccc(F)cc2)C(=O)c2snc(C(N)=O)c2N)cc1	28.6	-8.8	i	4.5	103.0	7.7	.	.
O=C(O)c1ccc(-c2ccc(O)c(F)c2)cc1	1.6	-0.6	i	0.9	97.0	-1.2	i	0.4
Cc1nn(-c2ccccc2)c(C)c1-c1nnc(-c2c(C)nn(-c3ccccc3)c2C)o1	-0.6	-7.3	i	-3.8	96.0	-16.4	.	.
Nn1c(SCC(=O)N2CCOCC2)nnc1-c1ccc(Cl)cc1Cl	-12.5	-1.7	i	0.9	83.0	-7.3	.	.
COc1ccccc1CNC(=S)Nc1ccc(S(N)(=O)=O)cc1	1.1	3.5	i	7.1	95.0	-4.0	.	.
Cc1[nH]c2ccccc2c1C(=O)/C=C\c1ccccc1Cl	3.2	-0.9	+	-4.1	101.0	-6.8	i	1.0
O=C(COc1ccc(Cl)cc1Br)OCC(=O)c1ccc[nH]1	-4.2	2.3	i	39.8	94.0	6.7	.	.
COc1cccc(N=C(N)N=C(N)N)c1	4.6	5.1	+	-11.9	92.0	-12.5	i	0.0
C/C(=N\Nc1ccc([N+](=O)[O-])cc1)c1ccc(N)cc1	5.0	-3.3	i	4.2	110.0	-70.0	.	.
O=C1N=C(N2CCOCC2)S/C1=C/c1cc2c(cc1[N+](=O)[O-])OCO2	5.4	2.3	i	38.1	97.0	7.7	.	.
SMILES	ATG4B inhibitor	Granule exo inh	Myeloid diff 2	Arr AP2 block	ABCB6 inh 2	CendR NRP1 mod	Myeloid diff	GFP autofluor
CC1CCN(C(=O)CS(=O)(=O)Cc2ccccc2)CC1	-10.9	-1.8	i	-14.6	102.0	-4.6	.	.
COc1ccccc1NS(=O)(=O)c1ccccc1C#N	-2.6	-1.2	i	11.2	104.0	4.1	i	0.0
Cc1ccccc1C(=O)Nc1ccc2c(C#N)c3nc4ccccc4nc3n2c1	-1.3	6.3	+	0.2	409.0	-40.2	i	2.3*
Cc1ccc(CNC(=O)c2ccc3c(c2)S(=O)(=O)c2ccccc2C3=O)o1	-13.9	6.3	i	7.1	93.0	4.5	.	.
O=C(CSc1nc2ccccc2c(=O)n1CC1CCCO1)NCc1ccc2c(c1)OCO2 (centres undefined)	14.5	-4.0	i	14.8	98.0	-1.4	.	.
CCOC(=O)C1(CCOc2ccccc2)CCN(Cc2ccc(OCCO)cc2)CC1	-1.3	37.8	i	26.5	98.0	14.1	.	.
CC(=O)Nc1ccc(N=NN2CCOCC2)cc1	-4.9	-3.9	i	8.2	111.0	9.9	i	0.3
CCOC(=O)c1c(S(=O)(=O)Nc2ccc(C)cn2)c(C)n(C)c1C	0.8	3.5	i	-5.1	97.0	-3.2	.	.
COc1cc(/C=C2/SC(=NCc3ccccc3)N(Cc3ccccc3)C2=O)ccc1O	4.2	3.1	i	0.5	132.0	-12.4	.	.
Nc1ccc(S(=O)(=O)Nc2nccc(/C=C/c3cccc(Br)c3)n2)cc1	-4.4	-5.1	+	-17.5	96.0	7.2	i	0.0
CCCCNC(=S)NNC(=O)c1csc(C)c1	3.0	0.8	i	5.4	100.0	-6.7	i	0.0
CCOc1ccc(N2CC(C(=O)N3CCCc4ccccc43)CC2=O)cc1 (centres undefined)	-2.3	-0.3	i	3.4	98.0	11.4	.	.
COc1nc(OC)nc(N2CCCCCC2)n1	-2.7	-0.1	i	12.9	97.0	-10.5	i	0.7
COc1ccc(S(=O)(=O)N(C)C[C@@H]2Oc3cc(C#CC4CCCCC4)ccc3S(=O)(=O)N([C@@H](C)CO)C[C@@H]2C)cc1	.	0.5	i	.	99.0	-5.0	i	0.0
Cc1nnc(N/N=C/c2ccc(-c3ccc(Br)cc3)o2)n1N	-8.4	0.8	i	15.1	103.0	-2.3	.	.

High-throughput results: PubChem, several laboratories
